Measurements as given in ChEMBL document CHEMBL1124579, “7-Heteroaryl-1,2,3,5-tetrahydroimidazo[2,1-b]quinazolin -2(1H)-one derivatives with cardiac stimulant activity” (J Med Chem, 1989).

How the values were obtained:
Canis familiaris [1] = experiment: Percent increase in dP/dtmax (positive inotropic activity) in anesthetized dog after administration of 50 ug/kg Intravenously; format: functional, Canis lupus familiaris
How it was run: (§1)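 Anesthetized dog with a catheter-tip transducer passed into the left ventricle via the carotid artery. LV pressure is differentiated to give dP/dtmax, the contractility index. There is 0.75 h equilibration after surgery. The compound is given iv in 0.9% saline (4 mL), 0.5 h after the standard agent (50 μg/kg). The cycle is repeated once control levels return, at least 0.5 h apart. The result is the % increase in dP/dtmax.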

Canis familiaris [2] = experiment: Relative inotropic response (50 umg/kg Intravenously) to that of 4-[4-[2-(1,1-dioxo-2-isothiazolidinyl)ethyl]-1-piperidinyl]-6,7-dimethoxyquinazoline […], in dog; format: functional, Canis lupus familiaris
How it was run: (§2)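 Anesthetized dog with a left-ventricular catheter introduced via the carotid artery; dP/dtmax is derived from LV pressure. The standard quinazoline (50 μg/kg iv) is given first, then the test compound iv in saline 0.5 h later, in the same dog. Relative potency = (% increase in dP/dtmax to drug ÷ % increase to standard) × (dose standard ÷ dose drug).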

Canis familiaris [3] = experiment: Percent increase in dP/dtmax (positive inotropic activity) in anesthetized dog after administration of 250 ug/kg Intravenously; format: functional, Canis lupus familiaris; how it was run: as §1
Canis familiaris [4] = experiment: Cardiac contractility (decrease in the QA interval) in conscious dog 1 hour after oral administration (dose 1 mg/kg); format: functional, Canis lupus familiaris
How it was run: (§3)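 Conscious dogs; the test substance is given by gavage as a solution. The QA interval is the time from the ECG R wave to the upstroke of the arterial pressure pulse, measured by computer. It is recorded every 0.16 h from 0.5 h before dosing to 4 h after. Each point is the mean of six consecutive sets, each averaged over 8 s. The result is the change from the mean predose value.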

Canis familiaris [5] = experiment: Percent increase in dP/dtmax (positive inotropic activity) in anesthetized dog after administration of 10 micro mg/kg Intravenously; format: functional, Canis lupus familiaris; how it was run: as §1
Canis familiaris [6] = experiment: Cardiac contractility (decrease in the QA interval) in conscious dog, 3 hours after oral administration (dose 1 mg/kg); format: functional, Canis lupus familiaris; how it was run: as §3
Canis familiaris [7] = experiment: Relative inotropic response (10 ug/kg Intravenously) to that of 4-[4-[2-(1,1-dioxo-2-isothiazolidinyl)ethyl]-1-piperidinyl]-6,7-dimethoxyquinazoline (5- ug/kg), in dog; format: functional, Canis lupus familiaris; how it was run: as §2
Canis familiaris [8] = experiment: Relative inotropic response (50 micro mg/kg Intravenously) to that of 4-[4-[2-(1,1-dioxo-2-isothiazolidinyl)ethyl]-1-piperidinyl]-6,7-dimethoxyquinazoline (5- ug/kg), in dog; format: functional, Canis lupus familiaris; how it was run: as §2
Canis familiaris [9] = experiment: Relative inotropic response (20 micro mg/kg Intravenously) to that of 4-[4-[2-(1,1-dioxo-2-isothiazolidinyl)ethyl]-1-piperidinyl]-6,7-dimethoxyquinazoline (5- ug/kg), in dog; format: functional, Canis lupus familiaris; how it was run: as §2
Canis familiaris [10] = experiment: Percent increase in dP/dtmax (positive inotropic activity) in anesthetized dog after administration of 20 ug/kg Intravenously; format: functional, Canis lupus familiaris; how it was run: as §1
Canis familiaris [11] = experiment: Cardiac contractility (decrease in the QA interval) in conscious dog 1 hour after oral administration (dose 0.125 mg/kg); format: functional, Canis lupus familiaris; how it was run: as §3
Canis familiaris [12] = experiment: Cardiac contractility (decrease in the QA interval) in conscious dog, 3 hours after oral administration (dose 0.125 mg/kg); format: functional, Canis lupus familiaris; how it was run: as §3
Canis familiaris [13] = experiment: Relative inotropic response (50 ug/kg Intravenously) to that of 4-[4-[2-(1,1-dioxo-2-isothiazolidinyl)ethyl]-1-piperidinyl]-6,7-dimethoxyquinazoline […], in dog; format: functional, Canis lupus familiaris; how it was run: as §2
Canis familiaris [14] = experiment: Cardiac contractility (decrease in the QA interval) in conscious dog 1 hour after oral administration (dose 0.1 mg/kg); format: functional, Canis lupus familiaris; how it was run: as §3
Canis familiaris [15] = experiment: Relative inotropic response (2 ug/kg Intravenously) to that of 4-[4-[2-(1,1-dioxo-2-isothiazolidinyl)ethyl]-1-piperidinyl]-6,7-dimethoxyquinazoline (5- ug/kg), in dog; format: functional, Canis lupus familiaris; how it was run: as §2
Canis familiaris [16] = experiment: Percent increase in dP/dtmax (positive inotropic activity) in anesthetized dog after administration of 2 micro mg/kg Intravenously; format: functional, Canis lupus familiaris; how it was run: as §1
Canis familiaris [17] = experiment: Cardiac contractility (decrease in the QA interval) in conscious dog, 3 hours after oral administration (dose 0.1 mg/kg); format: functional, Canis lupus familiaris; how it was run: as §3
Canis familiaris [18] = experiment: Percent increase in dP/dtmax of positive inotropic activity in conscious dog after administration of 25 ug/kg orally
Canis familiaris [19] = experiment: Percent increase in dP/dtmax of positive inotropic activity in conscious dog after administration of 100 ug/kg orally
Canis familiaris [20] = experiment: Relative inotropic response (250 ug/kg Intravenously) to that of 4-[4-[2-(1,1-dioxo-2-isothiazolidinyl)ethyl]-1-piperidinyl]-6,7-dimethoxyquinazoline (5- ug/kg), in dog; format: functional, Canis lupus familiaris; how it was run: as §2
[21] = Dissociation constant was determined; format: physicochemical
Canis familiaris [22] = experiment: Percent increase in dP/dtmax (positive inotropic activity) in anesthetized dog after administration of 25 ug/kg Intravenously; format: functional, Canis lupus familiaris; how it was run: as §1
Canis familiaris [23] = experiment: Cardiac contractility (decrease in the QA interval) in conscious dog, 3 hours after oral administration (dose 0.25 mg/kg); format: functional, Canis lupus familiaris; how it was run: as §3
Canis familiaris [24] = experiment: Cardiac contractility (decrease in the QA interval) in conscious dog 1 hour after oral administration (dose 0.25 mg/kg); format: functional, Canis lupus familiaris; how it was run: as §3
Canis familiaris [25] = experiment: Relative inotropic response (25 ug/kg Intravenously) to that of 4-[4-[2-(1,1-dioxo-2-isothiazolidinyl)ethyl]-1-piperidinyl]-6,7-dimethoxyquinazoline ([…]), in dog; format: functional, Canis lupus familiaris; how it was run: as §2

SMILES: CC1CC(O)=NN=C1c1ccc(-n2ccnc2)cc1.Cl (configuration not stated)
- Increase in dP/dtmax (Canis familiaris [1]): 100%
- Relative potency (Canis familiaris [2]): 1.6

SMILES: Cc1cn(-c2cc(C)c3c(c2)CN2C(=N3)NC(=O)C2(C)C)c(C)n1
- Increase in dP/dtmax (Canis familiaris [3]): 20%

SMILES: Cc1cn(-c2cc(C)c3c(c2)CN2C(=N3)NC(=O)C2C)c(C)n1 (configuration not stated)
- Decrease in the QA interval (Canis familiaris [4]): 9 ms
- Increase in dP/dtmax (Canis familiaris [5]): 12%
- Decrease in the QA interval (Canis familiaris [6]): 15 ms
- Relative inotropic potency (Canis familiaris [7]): 0.9

SMILES: O=C1CN2Cc3cc(-n4cncn4)ccc3N=C2N1
- Increase in dP/dtmax (Canis familiaris [1]): 63%
- Relative inotropic potency (Canis familiaris [8]): 1.7

SMILES: Cc1cn(-c2ccc3c(c2)CN2CC(=O)NC2=N3)c(C)n1
- Decrease in the QA interval (Canis familiaris [4]): 6 ms
- Decrease in the QA interval (Canis familiaris [6]): 10 ms
- Relative inotropic potency (Canis familiaris [9]): 1.9
- Increase in dP/dtmax (Canis familiaris [10]): 30%

SMILES: Cc1cc(-n2cncn2)cc2c1NC1=NC(=O)CN1C2
- Increase in dP/dtmax (Canis familiaris [1]): 76%
- Relative inotropic potency (Canis familiaris [8]): 3.2
- Decrease in the QA interval (Canis familiaris [11]): 8 ms
- Decrease in the QA interval (Canis familiaris [12]): 12 ms

SMILES: Cc1ccc(-c2ccc3c(c2)C(C)N2CC(=O)N=C2N3)c(C)n1 (configuration not stated)
- Increase in dP/dtmax (Canis familiaris [1]): 50%
- Relative inotropic potency (Canis familiaris [8]): 1.6
- Decrease in the QA interval (Canis familiaris [11]): 13 ms
- Decrease in the QA interval (Canis familiaris [12]): 9 ms

SMILES: Cc1ccc(-c2ccc3c(c2)CN2CC(=O)NC2=N3)c(C)n1
- Decrease in the QA interval (Canis familiaris [4]): 14 ms
- Relative potency (Canis familiaris [13]): 1.3
- Decrease in the QA interval (Canis familiaris [6]): 15 ms
- Increase in dP/dtmax (Canis familiaris [1]): 29%

SMILES: Cc1cc(-n2cnnc2)cc2c1NC1=NC(=O)CN1C2
- Relative potency (Canis familiaris [13]): 0.5
- Increase in dP/dtmax (Canis familiaris [1]): 24%

SMILES: Cc1ccc(-c2cc(C)c3c(c2)CN2CC(=O)NC2=N3)c(C)n1
- Increase in dP/dtmax (Canis familiaris [5]): 30%
- Decrease in the QA interval (Canis familiaris [11]): 15 ms
- Relative inotropic potency (Canis familiaris [7]): 2.7
- Decrease in the QA interval (Canis familiaris [12]): 15 ms

SMILES: Cc1cn(-c2cc(C)c3c(c2)CN2CC(=O)NC2=N3)c(C)n1
- Decrease in the QA interval (Canis familiaris [14]): 5 ms
- Relative inotropic potency (Canis familiaris [15]): 7.8
- Increase in dP/dtmax (Canis familiaris [16]): 23%
- Decrease in the QA interval (Canis familiaris [17]): 15 ms
- Increase in dP/dtmax (Canis familiaris [18]): 20%
- Increase in dP/dtmax (Canis familiaris [19]): 50%

SMILES: O=C1CN2Cc3ccccc3N=C2N1
- Relative inotropic potency (Canis familiaris [20]): 0.1
- pKa [21]: 10.9
- Increase in dP/dtmax (Canis familiaris [3]): 24%

SMILES: Cc1[nH]c(=O)c(C#N)cc1-c1ccncc1 [MILRINONE]
- Increase in dP/dtmax (Canis familiaris [22]): 46%
- Decrease in the QA interval (Canis familiaris [23]): 7 ms
- Decrease in the QA interval (Canis familiaris [24]): 13 ms
- Relative potency (Canis familiaris [25]): 1.6

SMILES: Cc1cn(-c2cc(C)c3[nH]c(=O)ccc3c2)c(C)n1 [NANTERINONE]
- pKa [21]: 11.2

SMILES: C[C@@H]1C(=O)NC2=Nc3cccc(Cl)c3CN21 [QUAZINONE]
- Relative inotropic potency (Canis familiaris [20]): 0.3
- Increase in dP/dtmax (Canis familiaris [3]): 66%
